In article PMC5114172 (Journal of applied toxicology : JAT, 2016):

Assays:
monocyte-depleted PBMCs = assay: IL-1β secretion assay; type: cell-based, human; conditions: MD-PBMCs; for Interleukin 1 beta secreted: donor F166, 6 day; for fold increase in IL-1β secretion: third common donor (F152), 24 h
Outline: (§1)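 NK cells, MD-PBMCs, PBMCs or granulocytes (1.5 million/mL) or PBMC+granulocytes (0.75 million/mL each), per donor, exposed 24 h, 48 h or 6 days to 0.05–5 μM test compound diluted from DMSO stock, with DMSO controls. Supernatants kept at −70 °C. IL-1β by sandwich ELISA: HRP detection antibody, acid-stopped substrate, A450 against standards. Detection limit 3 pg/mL; triplicates; ANOVA then t test versus control, p<0.05.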

PBMCs = assay: IL-1β secretion assay; type: cell-based, human
Outline: as §1

For `CCC[CH2][Sn][CH2]CCC` [DBT, Dibutyltin], the “Interleukin 1 beta secreted” value (monocyte-depleted PBMCs; 0.25 μM DBT) was 2424 ± 95 pg/mL, the “Interleukin 1 beta secreted” value (monocyte-depleted PBMCs; 0.5 μM DBT) was 2118 ± 698 pg/mL and the “fold increase in IL-1β secretion” value (monocyte-depleted PBMCs; 50 nM DBT) was 2.1 fold. The “fold increase in IL-1β secretion” value (monocyte-depleted PBMCs; 100 nM DBT) was 1.4 fold, the “average of the maximum fold increase in IL-β secretion” value (PBMCs; 24 h, across donors) was 3.2 fold and the “Interleukin 1 beta secreted” value (PBMCs; donor F148, 24 h, 0.05 μM DBT) was 120.533 ± 8.211 ng/mL. For the same compound, the “Interleukin 1 beta secreted” value (PBMCs; donor F148, 24 h, 0.1 μM DBT) was 107.467 ± 4.636 ng/mL, the “Interleukin 1 beta secreted” value (PBMCs; donor F148, 24 h, 0.25 μM DBT) was 137.333 ± 3.926 ng/mL and the “Interleukin 1 beta secreted” value (PBMCs; donor F148, 24 h, 0.5 μM DBT) was 32.4 ± 1.833 ng/mL. The “Interleukin 1 beta secreted” value (PBMCs; donor F148, 24 h, 1 μM DBT) was 11.6 ± 11.085 ng/mL, the “Interleukin 1 beta secreted” value (PBMCs; donor F148, 24 h, 2.5 μM DBT) was 12.133 ± 0.462 ng/mL and the “Interleukin 1 beta secreted” value (PBMCs; donor F148, 24 h, 5 μM DBT) was 11.867 ± 0.924 ng/mL. The “Interleukin 1 beta secreted” value (PBMCs; donor F148, 48 h, 0.05 μM DBT) was 15851 ± 836 ng/mL, the “Interleukin 1 beta secreted” value (PBMCs; donor F148, 48 h, 0.1 μM DBT) was 17620 ± 257 ng/mL and the “Interleukin 1 beta secreted” value (PBMCs; donor F148, 48 h, 0.25 μM DBT) was 18728 ± 597 ng/mL. The “Interleukin 1 beta secreted” value (PBMCs; donor F148, 48 h, 0.5 μM DBT) was 5493 ± 409 ng/mL, the “Interleukin 1 beta secreted” value (PBMCs; donor F148, 48 h, 1 μM DBT) was 2224 ± 329 ng/mL and the “Interleukin 1 beta secreted” value (PBMCs; donor F148, 48 h, 5 μM DBT) was 483 ± 358 ng/mL. For the same compound, the “Interleukin 1 beta secreted” value (PBMCs; donor F148, 6 day, 0.1 μM DBT) was 25 ± 0 ng/mL, the “Interleukin 1 beta secreted” value (PBMCs; donor F148, 6 day, 0.25 μM DBT) was 25 ± 1 ng/mL and the “Interleukin 1 beta secreted” value (PBMCs; donor F148, 6 day, 0.5 μM DBT) was 6 ± 0 ng/mL. For the same compound, the “Interleukin 1 beta secreted” value (PBMCs; donor F154, 24 h, 0.05 μM DBT) was 5.056 ± 0.273 ng/mL, the “Interleukin 1 beta secreted” value (PBMCs; donor F154, 24 h, 0.1 μM DBT) was 4.568 ± 0.168 ng/mL and the “Interleukin 1 beta secreted” value (PBMCs; donor F154, 24 h, 0.25 μM DBT) was 1.383 ± 0.123 ng/mL. For the same compound, the “Interleukin 1 beta secreted” value (PBMCs; donor F154, 24 h, 0.5 μM DBT) was 0.765 ± 0.084 ng/mL, the “Interleukin 1 beta secreted” value (PBMCs; donor F154, 24 h, 1 μM DBT) was 0.38 ± 0.013 ng/mL and the “Interleukin 1 beta secreted” value (PBMCs; donor F154, 24 h, 2.5 μM DBT) was 0.111 ± 0.067 ng/mL. The “Interleukin 1 beta secreted” value (PBMCs; donor F154, 48 h, 0.05 μM DBT) was 4249 ± 294 ng/mL, the “Interleukin 1 beta secreted” value (PBMCs; donor F154, 48 h, 0.1 μM DBT) was 4193 ± 556 ng/mL and the “Interleukin 1 beta secreted” value (PBMCs; donor F154, 48 h, 0.25 μM DBT) was 1687 ± 42 ng/mL. For the same compound, the “Interleukin 1 beta secreted” value (PBMCs; donor F154, 48 h, 0.5 μM DBT) was 1036 ± 128 ng/mL, the “Interleukin 1 beta secreted” value (PBMCs; donor F154, 48 h, 1 μM DBT) was 1325 ± 72 ng/mL and the “Interleukin 1 beta secreted” value (PBMCs; donor F154, 48 h, 2.5 μM DBT) was 378 ± 61 ng/mL. The “Interleukin 1 beta secreted” value (PBMCs; donor F154, 48 h, 5 μM DBT) was 193 ± 0 ng/mL, the “Interleukin 1 beta secreted” value (PBMCs; donor F154, 6 day, 0.05 μM DBT) was 3507 ± 155 ng/mL and the “Interleukin 1 beta secreted” value (PBMCs; donor F154, 6 day, 0.1 μM DBT) was 3300 ± 114 ng/mL. For the same compound, the “Interleukin 1 beta secreted” value (PBMCs; donor F154, 6 day, 0.25 μM DBT) was 3816 ± 464 ng/mL, the “Interleukin 1 beta secreted” value (PBMCs; donor F154, 6 day, 0.5 μM DBT) was 2056 ± 114 ng/mL and the “Interleukin 1 beta secreted” value (PBMCs; donor F154, 6 day, 1 μM DBT) was 2531 ± 464 ng/mL. The “Interleukin 1 beta secreted” value (PBMCs; donor F154, 6 day, 2.5 μM DBT) was 586 ± 179 ng/mL, the “Interleukin 1 beta secreted” value (PBMCs; donor F154, 6 day, 5 μM DBT) was 118 ± 146 ng/mL and the “Interleukin 1 beta secreted” value (PBMCs; donor F159, 24 h, 0.05 μM DBT) was 2.812 ± 0.15 ng/mL. For the same compound, the “fold increase in IL-1β secretion” value (PBMCs; donor F159, 24 h, 0.05 μM DBT) was 1.7 fold, the “Interleukin 1 beta secreted” value (PBMCs; donor F159, 24 h, 0.1 μM DBT) was 6.376 ± 0.233 ng/mL and the “fold increase in IL-1β secretion” value (PBMCs; donor F159, 24 h, 0.1 μM DBT) was 3.8 fold. The “Interleukin 1 beta secreted” value (PBMCs; donor F159, 24 h, 0.25 μM DBT) was 5.803 ± 0.15 ng/mL, the “fold increase in IL-1β secretion” value (PBMCs; donor F159, 24 h, 0.25 μM DBT) was 3.4 fold and the “Interleukin 1 beta secreted” value (PBMCs; donor F159, 24 h, 0.5 μM DBT) was 1.667 ± 0.112 ng/mL. For the same compound, the “Interleukin 1 beta secreted” value (PBMCs; donor F159, 24 h, 1 μM DBT) was 0.812 ± 0.065 ng/mL, the “Interleukin 1 beta secreted” value (PBMCs; donor F159, 48 h, 0.05 μM DBT) was 1034 ± 299 ng/mL and the “Interleukin 1 beta secreted” value (PBMCs; donor F159, 48 h, 0.1 μM DBT) was 1211 ± 71 ng/mL. For the same compound, the “Interleukin 1 beta secreted” value (PBMCs; donor F159, 48 h, 0.25 μM DBT) was 1243 ± 192 ng/mL, the “Interleukin 1 beta secreted” value (PBMCs; donor F159, 48 h, 0.5 μM DBT) was 1099 ± 93 ng/mL and the “Interleukin 1 beta secreted” value (PBMCs; donor F159, 48 h, 1 μM DBT) was 1246 ± 9 ng/mL. For the same compound, the “Interleukin 1 beta secreted” value (PBMCs; donor F159, 48 h, 2.5 μM DBT) was 532 ± 101 ng/mL, the “Interleukin 1 beta secreted” value (PBMCs; donor F159, 48 h, 5 μM DBT) was 565 ± 15 ng/mL and the “Interleukin 1 beta secreted” value (PBMCs; donor F159, 6 day, 0.05 μM DBT) was 210 ± 62 ng/mL. For the same compound, the “Interleukin 1 beta secreted” value (PBMCs; donor F159, 6 day, 0.1 μM DBT) was 236 ± 10 ng/mL, the “Interleukin 1 beta secreted” value (PBMCs; donor F159, 6 day, 0.25 μM DBT) was 507 ± 21 ng/mL and the “Interleukin 1 beta secreted” value (PBMCs; donor F159, 6 day, 0.5 μM DBT) was 229 ± 7 ng/mL. For the same compound, the “Interleukin 1 beta secreted” value (PBMCs; donor F159, 6 day, 1 μM DBT) was 256 ± 12 ng/mL, the “Interleukin 1 beta secreted” value (PBMCs; donor F159, 6 day, 2.5 μM DBT) was 52 ± 1 ng/mL and the “Interleukin 1 beta secreted” value (PBMCs; donor F159, 6 day, 5 μM DBT) was 51 ± 9 ng/mL. For the same compound, the “Interleukin 1 beta secreted” value (PBMCs; donor F173, 24 h, 0.05 μM DBT) was 7.072 ± 0.935 ng/mL, the “Interleukin 1 beta secreted” value (PBMCs; donor F173, 24 h, 0.1 μM DBT) was 8.1 ± 0.822 ng/mL and the “Interleukin 1 beta secreted” value (PBMCs; donor F173, 24 h, 0.25 μM DBT) was 4.443 ± 0.405 ng/mL. The “Interleukin 1 beta secreted” value (PBMCs; donor F173, 24 h, 0.5 μM DBT) was 20.063 ± 1.077 ng/mL, the “Interleukin 1 beta secreted” value (PBMCs; donor F173, 24 h, 1 μM DBT) was 9.989 ± 0.155 ng/mL and the “Interleukin 1 beta secreted” value (PBMCs; donor F173, 24 h, 2.5 μM DBT) was 3.813 ± 0.058 ng/mL. The “Interleukin 1 beta secreted” value (PBMCs; donor F173, 24 h, 5 μM DBT) was 2.517 ± 0.073 ng/mL, the “Interleukin 1 beta secreted” value (PBMCs; donor F173, 48 h, 0.05 μM DBT) was 614 ± 63 ng/mL and the “Interleukin 1 beta secreted” value (PBMCs; donor F173, 48 h, 0.1 μM DBT) was 500 ± 41 ng/mL. For the same compound, the “Interleukin 1 beta secreted” value (PBMCs; donor F173, 48 h, 0.25 μM DBT) was 425 ± 20 ng/mL, the “Interleukin 1 beta secreted” value (PBMCs; donor F173, 48 h, 0.5 μM DBT) was 745 ± 36 ng/mL and the “Interleukin 1 beta secreted” value (PBMCs; donor F173, 48 h, 1 μM DBT) was 2064 ± 194 ng/mL. For the same compound, the “Interleukin 1 beta secreted” value (PBMCs; donor F173, 48 h, 2.5 μM DBT) was 591 ± 32 ng/mL, the “Interleukin 1 beta secreted” value (PBMCs; donor F173, 48 h, 5 μM DBT) was 478 ± 32 ng/mL and the “Interleukin 1 beta secreted” value (PBMCs; donor F173, 6 day, 0.05 μM DBT) was 465 ± 151 ng/mL. The “Interleukin 1 beta secreted” value (PBMCs; donor F173, 6 day, 0.1 μM DBT) was 398 ± 28 ng/mL, the “Interleukin 1 beta secreted” value (PBMCs; donor F173, 6 day, 0.25 μM DBT) was 453 ± 16 ng/mL and the “Interleukin 1 beta secreted” value (PBMCs; donor F173, 6 day, 0.5 μM DBT) was 932 ± 8 ng/mL. For the same compound, the “Interleukin 1 beta secreted” value (PBMCs; donor F173, 6 day, 1 μM DBT) was 690 ± 15 ng/mL, the “Interleukin 1 beta secreted” value (PBMCs; donor F173, 6 day, 2.5 μM DBT) was 181 ± 8 ng/mL and the “Interleukin 1 beta secreted” value (PBMCs; donor F173, 6 day, 5 μM DBT) was 145 ± 2 ng/mL.
